Bioassay records deposited in PubChem BioAssay by The Scripps Research Institute Molecular Screening Center.
OX1R antag-1: blocks the human orexin 1 receptor; O43613; CHO/OX1R cells, Fluo-8 calcium fluorescence, orexin A; inhibition, % at 5 µM; actives 0.43% (n = 330,000); AID 434989;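 active means inhibition above its plate's threshold, mean inhibition of all tested compounds on the plate plus 3 SD, cut at about 37% in these data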;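 further: 0% = orexin A challenge wells and 100% = SB-334867-A antagonist wells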
OX1R antag-2: OX1R (human) antagonism. AID 485270. OX1R-expressing cells, FRET antagonist read-out. inhibition, % at 6.6 µM. actives 1.8% (n = 330,000); in the data active means inhibition mostly above about 38%, no sharp cut-off; inactive means mostly below about 40%;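 further: 0% = agonist challenge alone and 100% = reference antagonist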
GPR7 antagonist: antagonists of human GPR7 (neuropeptides B/W receptor 1) | P48145 | GPR7-expressing cells, fluorescence antagonist assay | inhibition, % at 4.4 µM | actives 1.1% (n = 290,000); in the data active means inhibition above about 16%, passing the limit was not always enough;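 further: cells stimulated with the agonist NPW; 0% = agonist with vehicle and 100% = vehicle without agonist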
Target sequence (P48145 whole entry, looked up): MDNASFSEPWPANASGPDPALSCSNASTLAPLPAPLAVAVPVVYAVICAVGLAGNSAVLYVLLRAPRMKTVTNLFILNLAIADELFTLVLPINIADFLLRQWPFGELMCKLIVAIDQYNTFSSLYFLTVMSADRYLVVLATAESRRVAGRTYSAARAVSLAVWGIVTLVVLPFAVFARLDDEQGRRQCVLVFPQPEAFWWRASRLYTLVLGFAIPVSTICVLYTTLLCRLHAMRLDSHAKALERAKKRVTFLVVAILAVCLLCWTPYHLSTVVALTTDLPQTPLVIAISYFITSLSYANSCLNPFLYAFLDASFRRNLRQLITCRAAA
CHO parental Ca: counter-screen: ATP calcium response change in parental CHO cells. parental CHO-K1, ATP-induced calcium, Fluo-8 fluorescence. inhibition, % at 5.6 µM. actives 0.63% (n = 330,000);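 active means inhibition above that plate's mean sample inhibition plus 3 SD, cut at about 26% in these data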;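 further: 0% = ATP-challenged DMSO wells and 100% = DMSO wells without ATP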
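Assay system: untransfected parental CHO cell line. Also added: ATP agonist challenge. Dosing: one dose, 5.6 µM nominal. Measured by: Fluo-8 fluorescence. Read-out: % inhibition. Benchmarks: ATP wells versus no-ATP DMSO wells. Repeats: no replicates.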
GalR3 antag: blocks the human galanin receptor 3; inhibition, % at 3 µM; HEK293 GalR3-CNG cAMP membrane potential fluorescence; galR3 body fused to GalR1 C-terminus; O60755; actives 0.44% (n = 360,000); AID 651719;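 active means inhibition above the screen-wide average plus 3 SD, cut at about 13% in these data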;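 further: forskolin and galanin both at EC90 stimulate the cells; cAMP rise reported by CNG channel membrane potential dye signal; 0% = forskolin plus galanin with DMSO and 100% = forskolin alone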
Target sequence (O60755 1-299 limits assumed): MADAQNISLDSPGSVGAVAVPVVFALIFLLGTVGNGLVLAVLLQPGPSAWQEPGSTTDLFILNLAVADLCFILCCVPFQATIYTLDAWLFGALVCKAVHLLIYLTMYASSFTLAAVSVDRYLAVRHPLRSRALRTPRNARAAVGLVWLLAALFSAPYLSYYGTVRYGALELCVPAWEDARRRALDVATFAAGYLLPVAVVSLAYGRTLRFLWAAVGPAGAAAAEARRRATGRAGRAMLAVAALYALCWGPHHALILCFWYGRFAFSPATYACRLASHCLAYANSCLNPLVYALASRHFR
* hit, by the source's call; nt = no result given. In the library only some 3.1% were active in any assay of this set; here they are far more common.

SMILES	OX1R antag-1	OX1R antag-2	GPR7 antagonist	CHO parental Ca	GalR3 antag
COc1ccc(-n2c(=S)[nH]c3cc(C(=O)Nc4ccc(F)cc4)ccc3c2=O)c(OC)c1	-5.1	20.6	4.4	16.4	-2.5
CCOc1ccc(/C=C2\CCCc3c2nc2ccccc2c3C(=O)O)cc1OC	30.4	81.8*	7.0	29.7*	nt
Cc1cc(C)c(O)c(C(=O)CC2CC(=O)NC(=O)C2)c1	nt	nt	nt	nt	-1.1
CN1CCN(S(=O)(=O)c2ccc(NC(=O)c3ccc([N+](=O)[O-])cc3)cc2)CC1	-17.9	44.4*	nt	-17.3	-3.4
COCCCNC(=O)CN(Cc1ccc(Cl)cc1)S(C)(=O)=O	8.6	14.9	-5.4	-10.8	8.5
COc1ccccc1C(=O)NCCn1cc(SCC(=O)Nc2cc(C)on2)c2ccccc21	-2.9	41.6*	4.0	-19.5	-6.5
CCCn1nnnc1NCc1c(F)cccc1Cl	13.8	9.6	-7.1	-0.1	-3.9
Cc1cccc(N2CCN(S(=O)(=O)c3ccc4c(c3)CCC(=O)N4)CC2C)c1 (stereo not given)	-6.7	27.3	-15.8	39.9*	-4.0
COc1ccc(S(=O)(=O)N/N=C\c2ccc([N+](=O)[O-])o2)c(OC)c1	5.5	18.4	-6.8	0.0	-1.9
O=C(OCC(=O)N1CCC(c2ccccc2)=N1)c1ccc(Cl)s1	33.5	33.7*	nt	-16.2	-5.2
O=C(CCNS(=O)(=O)c1cccc2nsnc12)NC1CCCc2ccccc21 (stereo not given)	-28.1	58.1	-6.7	-24.9	-2.0
CC(Sc1nnc(-c2ccco2)n1N)C(=O)NCc1ccc2c(c1)OCO2 (stereo not given)	nt	nt	nt	nt	-1.4
CN1/C(=C\C(=O)COC(=O)c2ccc(O)cc2)C(C)(C)c2ccccc21	46.6*	28.9	-13.6	53.8*	-4.5
COc1cc(/C=C2\CCCc3c2nc2ccccc2c3C(=O)O)cc(OC)c1O	-13.1	10.0	-3.1	-5.0	-0.1
O=C(CSc1nnc(-c2cccs2)o1)N1CCc2ccccc21	-24.7	9.8	-5.6	-13.7	1.3
O=C(Cc1ccccc1)NNc1c2ccccc2nc2ccccc12	-11.8	30.6	-9.0	-18.7	-5.7
C=C(C)c1cc2c(ccc3ccc(=O)oc32)o1	38.1	74.8*	nt	-19.6	-2.5
Nc1ccccc1SC1CC(=O)N(c2ccc(Cl)c(Cl)c2)C1=O (stereo not given)	24.1	6.8	-6.4	34.3*	-8.8
O=[N+]([O-])c1ccc(Oc2ccc(S(=O)(=O)Nc3ccccc3)cc2)cc1	49.6*	26.4	58.0*	19.7	nt
COc1ccccc1CNC(=O)CSc1nnc2c(n1)[nH]c1ccc(F)cc12	6.2	8.6	-3.1	4.4	-9.1
Cc1c(C(=O)N/N=C/c2cccnc2)sc(=S)n1C	15.9	59.5	-1.6	-1.7	-13.0
Cc1cnc(NC(=O)c2cccs2)s1	-1.9	19.7	-2.1	12.8	-11.6
COc1ccccc1C(=O)NCCNc1nc2cc(C)cc(C)c2cc1C#N	-10.8	40.9	10.9	-30.5	-6.4
COC(=O)c1ccc(COC(=O)c2[nH]c(C)c(C(C)=O)c2C)o1	11.3	44.9	6.8	38.1*	6.8
CC(=O)OCC(=O)NCC1CCN(C(=O)C(=O)c2cc3ccccc3o2)CC1	nt	nt	nt	nt	-3.9
SMILES	OX1R antag-1	OX1R antag-2	GPR7 antagonist	CHO parental Ca	GalR3 antag
CN1C2CCC1CC(NC(=O)c1cc(S(=O)(=O)N(C)C)c(Cl)cc1Cl)C2 (stereo not given)	-21.6	2.8	nt	-13.2	-6.1
N=c1c(C(=O)NCCN2CCOCC2)cc2c(=O)n3ccccc3nc2n1Cc1ccc(F)cc1	-8.7	60.1*	-8.3	-7.0	-3.5
CC(=O)OCCCNc1cc(Sc2ccc(C)cc2)c2nonc2c1[N+](=O)[O-]	1.1	18.0	-3.0	1.4	4.1
Cc1cccc2c(=O)cc(C(F)(F)F)[nH]c12	-5.2	39.6	-13.1	2.3	-2.4
COc1ccc(S(=O)(=O)N2CCN(CC(=O)Nc3ccc(F)c(F)c3)CC2)cc1	-3.9	26.1	30.1*	-1.6	3.6
CC(=O)Nc1ccc(S(=O)(=O)N2CCN(C(=O)CCC3CCCC3)CC2)cc1	-20.1	8.9	20.4*	-4.1	-2.5
CCCCCn1c(=NC(=O)c2ccco2)c(C(=O)OCC)cc2c(=O)n3ccccc3nc21	-23.8	51.2*	-5.3	-15.2	-4.6
CCC(NC(=S)NCc1ccc(F)cc1)c1ccc(C(C)C)cc1 (stereo not given)	-2.5	19.3	9.8	42.4*	-5.1
C[C@H](O)[C@@H]1C(=O)N2CCc3c([nH]c4c(-c5ccc6c(c5)OCO6)cccc34)[C@@H]2C[C@@H]1N(C)C(=O)NC1CCCCC1	nt	nt	nt	nt	-7.2
COc1ccc(C(=O)C(=O)N2CCN(C(=O)c3cc(C(F)(F)F)cc(C(F)(F)F)c3)CC2)cc1OC	nt	nt	nt	nt	-6.6
CCOC(=O)CN1C(=O)C(CC)Oc2ccc(Cl)cc21 (stereo not given)	-26.9	5.0	7.8	-20.5	-6.0
O=C(NCc1ccc(F)cc1)C1CCCN1S(=O)(=O)c1ccccc1C(F)(F)F (stereo not given)	5.5	22.2	nt	-10.5	-2.4
CC(C)(C)OC(=O)NCCCCCNC(=O)c1nc[nH]c1C(=O)NCc1ccc(CNC(=O)OC(C)(C)C)cc1	57.7*	14.8	nt	40.4*	-3.2
CCN(CC1COc2ccccc2O1)C(=O)c1ccc(Cl)c(S(=O)(=O)N2CC(C)OC(C)C2)c1 (stereo not given)	-10.6	49.8*	nt	-15.3	-2.8
NC(=O)c1nnn(-c2ccc([N+](=O)[O-])cc2)c1-c1ccccc1	-12.8	43.5*	-6.8	-2.2	-3.8
Oc1c(Br)cc(Br)c(/C=N/n2c(-c3ccccc3)n[nH]c2=S)c1Br	3.0	71.1*	6.5	-2.5	-9.5
N=c1c(C(=O)NCCN2CCOCC2)cc2c(=O)n3ccccc3nc2n1CCCN1CCOCC1	-4.2	69.0*	8.7	5.7	7.8
O=C(COC(=O)c1cc(=O)[nH]c2ccccc12)c1ccccc1	-5.2	26.9	-4.8	-13.6	-1.0
O=C(OCC(=O)N1CCCC1)c1ccc(Cl)c([N+](=O)[O-])c1	0.7	65.0*	-2.1	-2.0	-8.7
CCn1c(=NC(=O)c2ccco2)sc2cccc(F)c21	-3.7	64.8*	-7.3	-17.2	nt
CC1CC(C)CN(CCOc2ccccc2-c2ccccc2)C1 (stereo not given)	-2.5	7.1	24.7*	2.1	0.1
CN(Cc1ccccc1)C(=O)c1ccccc1C(=O)OCC(=O)N(Cc1ccccc1)C(C)(C)C	31.1	31.2*	nt	-20.2	-1.2
COc1ccccc1-c1ncn(Cc2cccc(-c3ccccc3)c2)c1-c1ccco1	nt	nt	nt	nt	-3.9
Nc1nc(-c2ccccc2)nc2sc3c(c12)CCCC3	5.6	68.3*	-6.8	-9.0	-1.1
CSc1cccc(NC(=O)Nc2ccc(Cl)cc2)c1	49.3*	50.5*	0.0	80.6*	-3.0
COc1cc(OC)cc(C(=O)N[C@H](C(=O)OCC(=O)Nc2ccc(C(N)=O)cc2)C(C)C)c1	-12.5	-2.3	-0.7	0.3	-3.9
O=c1oc(-c2ccccc2)nc2sc3c(c12)CCC3	-17.9	17.0	-3.7	-7.9	-7.0
